In this experiment the test system is HCT116 (wild-type APC) cells. Briefly: Cell viability / toxicity in HCT116. The format is cell-based. The conditions noted are these: Homo sapiens, HCT-116, read-out: IC50 (viability / growth inhibition). In short, it runs like this:
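Dose-response toxicity assay of test compound on human HCT116 (APC wild-type) cells. Cells are kept in low-serum medium (0.2% FBS with growth factors), not fully defined medium. IC50 is the concentration that reduces cell viability by 50%.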

Molecules are shown by their SMILES.

For the compound `CC[C@H](C)C(=O)O[C@H]1CCC=C2C=C[C@H](C)[C@H](CC[C@@H](O)C[C@@H](O)CC(=O)O)[C@H]21` [Compactin, compactin], the IC50 is roughly 18.6 µM.
